In ChEMBL document CHEMBL2346629, “Discovery and characterization of novel allosteric FAK inhibitors” (Eur J Med Chem, 2013):

Tests used:
[1] = test system: Receptor-type tyrosine-protein kinase FLT3 (Homo sapiens), P36888 [D835Y]; experiment: Inhibition of FLT3 D835Y mutant (unknown origin) using [gamma-33P]ATP assessed as residual activity at 3 uM
In short: (§1)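 Radiometric kinase profiling service covering 288 kinases (261 wild-type, 27 mutant). Inhibition was read as incorporation from [γ-³³P]ATP.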

[2] = biological target: Serine/threonine-protein kinase Sgk3 (Homo sapiens) (UniProt Q96BR1); experiment: Inhibition of SGK3 (unknown origin) using [gamma-33P]ATP assessed as residual activity at 3 uM
[3] = biological target: Receptor-interacting serine/threonine-protein kinase 2 (Homo sapiens) (UniProt O43353); experiment: Inhibition of RIPK2 (unknown origin) using [gamma-33P]ATP assessed as residual activity at 3 uM
[4] = biological target: Serine/threonine-protein kinase Nek6 (Homo sapiens) (UniProt Q9HC98); experiment: Inhibition of NEK6 (unknown origin) using [gamma-33P]ATP assessed as residual activity at 3 uM
[5] = biological target: Activin receptor type-1B (Homo sapiens) (UniProt P36896); experiment: Inhibition of ALK4 (unknown origin) using [gamma-33P]ATP assessed as residual activity at 3 uM
In short: (§2)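 Radiometric profiling across 288 kinases (261 wild-type, 27 mutant), run as an outsourced service. Inhibition read out as [gamma-33P]ATP incorporation into substrate.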

[6] = biological target: Serine/threonine-protein kinase 3 (Homo sapiens) (UniProt Q13188); experiment: Inhibition of MST2 (unknown origin) using [gamma-33P]ATP assessed as residual activity at 3 uM
[7] = biological target: SRSF protein kinase 2 (Homo sapiens) (UniProt P78362); experiment: Inhibition of SRPK2 (unknown origin) using [gamma-33P]ATP assessed as residual activity at 3 uM
[8] = biological target: Ribosomal protein S6 kinase alpha-6 (Homo sapiens) (UniProt Q9UK32); experiment: Inhibition of RSK4 (unknown origin) using [gamma-33P]ATP assessed as residual activity at 3 uM
[9] = biological target: Tyrosine-protein kinase Mer (Homo sapiens) (UniProt Q12866); experiment: Inhibition of c-MER (unknown origin) using [gamma-33P]ATP assessed as residual activity at 3 uM
[10] = test system: Tyrosine-protein kinase ABL1 (Homo sapiens), P00519 [Q252H]; experiment: Inhibition of ABL1 Q252H mutant (unknown origin) using [gamma-33P]ATP assessed as residual activity at 3 uM; in short: as §2
[11] = biological target: Myotonin-protein kinase (Homo sapiens) (UniProt Q09013); experiment: Inhibition of DMPK (unknown origin) using [gamma-33P]ATP assessed as residual activity at 3 uM
In short: (§3)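 Reaction Biology HotSpot radiometric profiling panel of 288 kinases (261 wild-type, 27 mutant). Kinase activity was read out by incorporation of [γ-33P]ATP.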

[12] = biological target: Ephrin type-B receptor 3 (Homo sapiens) (UniProt P54753); experiment: Inhibition of EPHB3 (unknown origin) using [gamma-33P]ATP assessed as residual activity at 3 uM; in short: as §3
[13] = biological target: Proto-oncogene tyrosine-protein kinase ROS (Homo sapiens) (UniProt P08922); experiment: Inhibition of ROS (unknown origin) using [gamma-33P]ATP assessed as residual activity at 3 uM
[14] = test system: Mast/stem cell growth factor receptor Kit (Homo sapiens), P10721 [V560G]; experiment: Inhibition of c-Kit V560G mutant (unknown origin) using [gamma-33P]ATP assessed as residual activity at 3 uM
[15] = biological target: Mitogen-activated protein kinase 12 (Homo sapiens) (UniProt P53778); experiment: Inhibition of P38g (unknown origin) using [gamma-33P]ATP assessed as residual activity at 3 uM
[16] = biological target: Insulin receptor-related protein (Homo sapiens) (UniProt P14616); experiment: Inhibition of IRR (unknown origin) using [gamma-33P]ATP assessed as residual activity at 3 uM; in short: as §1
[17] = biological target: Serine/threonine-protein kinase SIK2 (Homo sapiens) (UniProt Q9H0K1); experiment: Inhibition of SIK2 (unknown origin) using [gamma-33P]ATP assessed as residual activity at 3 uM
[18] = biological target: Protein kinase C eta type (Homo sapiens) (UniProt P24723); experiment: Inhibition of PKCeta (unknown origin) using [gamma-33P]ATP assessed as residual activity at 3 uM
[19] = biological target: Cyclin-dependent kinase 5/CDK5 activator 1 (Homo sapiens) (UniProt Q00535+Q15078); experiment: Inhibition of CDK5/p35 (unknown origin) using [gamma-33P]ATP assessed as residual activity at 3 uM; type: protein-complex assay; in short: as §2
[20] = biological target: Tyrosine-protein kinase receptor UFO (Homo sapiens) (UniProt P30530); experiment: Inhibition of AXL (unknown origin) using [gamma-33P]ATP assessed as residual activity at 3 uM; in short: as §2
[21] = biological target: Serine/threonine-protein kinase PAK 1 (Homo sapiens) (UniProt Q13153); experiment: Inhibition of PAK1 (unknown origin) using [gamma-33P]ATP assessed as residual activity at 3 uM
[22] = biological target: Ribosomal protein S6 kinase alpha-4 (Homo sapiens) (UniProt O75676); experiment: Inhibition of MSK2 (unknown origin) using [gamma-33P]ATP assessed as residual activity at 3 uM
[23] = biological target: Proto-oncogene tyrosine-protein kinase Src (Homo sapiens) (UniProt P12931); experiment: Inhibition of c-Src (unknown origin) using [gamma-33P]ATP assessed as residual activity at 3 uM
[24] = biological target: Serine/threonine-protein kinase PAK 2 (Homo sapiens) (UniProt Q13177); experiment: Inhibition of PAK2 (unknown origin) using [gamma-33P]ATP assessed as residual activity at 3 uM
[25] = biological target: Mitogen-activated protein kinase 10 (Homo sapiens) (UniProt P53779); experiment: Inhibition of JNK3 (unknown origin) using [gamma-33P]ATP assessed as residual activity at 3 uM; in short: as §1
[26] = biological target: Homeodomain-interacting protein kinase 3 (Homo sapiens) (UniProt Q9H422); experiment: Inhibition of HIPK3 (unknown origin) using [gamma-33P]ATP assessed as residual activity at 3 uM; in short: as §1
[27] = biological target: Ephrin type-A receptor 4 (Homo sapiens) (UniProt P54764); experiment: Inhibition of EPHA4 (unknown origin) using [gamma-33P]ATP assessed as residual activity at 3 uM; in short: as §3
[28] = biological target: Hepatocyte growth factor receptor (Homo sapiens) (UniProt P08581); experiment: Inhibition of c-MET (unknown origin) using [gamma-33P]ATP assessed as residual activity at 3 uM
[29] = biological target: Fibroblast growth factor receptor 3 (Homo sapiens) (UniProt P22607); experiment: Inhibition of FGFR3 (unknown origin) using [gamma-33P]ATP assessed as residual activity at 3 uM; in short: as §3
[30] = biological target: Tyrosine-protein kinase Lyn (Homo sapiens) (UniProt P07948); experiment: Inhibition of LYN-B (unknown origin) using [gamma-33P]ATP assessed as residual activity at 3 uM; in short: as §1
[31] = biological target: Tyrosine-protein kinase receptor TYRO3 (Homo sapiens) (UniProt Q06418); experiment: Inhibition of TYRO3 (unknown origin) using [gamma-33P]ATP assessed as residual activity at 3 uM
[32] = biological target: Fibroblast growth factor receptor 1 (Homo sapiens) (UniProt P11362); experiment: Inhibition of FGFR1 (unknown origin) using [gamma-33P]ATP assessed as residual activity at 3 uM; in short: as §3

Sequence of SRSF protein kinase 2 (Homo sapiens) (P78362 whole entry, looked up): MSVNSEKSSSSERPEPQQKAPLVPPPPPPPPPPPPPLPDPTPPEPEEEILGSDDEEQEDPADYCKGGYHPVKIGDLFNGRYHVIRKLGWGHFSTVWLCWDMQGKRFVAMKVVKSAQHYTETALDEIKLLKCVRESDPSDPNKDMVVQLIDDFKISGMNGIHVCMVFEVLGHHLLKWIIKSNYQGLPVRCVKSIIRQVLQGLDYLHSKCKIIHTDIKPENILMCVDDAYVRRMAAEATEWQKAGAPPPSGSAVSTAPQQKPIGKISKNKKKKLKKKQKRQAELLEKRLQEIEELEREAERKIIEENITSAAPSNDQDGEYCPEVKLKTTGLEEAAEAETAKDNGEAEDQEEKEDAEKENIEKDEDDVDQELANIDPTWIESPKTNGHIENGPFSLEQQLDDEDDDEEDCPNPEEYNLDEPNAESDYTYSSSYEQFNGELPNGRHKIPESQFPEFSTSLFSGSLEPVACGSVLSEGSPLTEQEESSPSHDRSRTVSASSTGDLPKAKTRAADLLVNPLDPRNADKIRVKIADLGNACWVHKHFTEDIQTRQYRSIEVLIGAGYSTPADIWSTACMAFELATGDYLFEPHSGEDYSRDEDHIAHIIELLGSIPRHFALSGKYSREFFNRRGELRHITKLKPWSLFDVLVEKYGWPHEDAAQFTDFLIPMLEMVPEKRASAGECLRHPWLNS
Sequence of Serine/threonine-protein kinase PAK 1 (Homo sapiens) (Q13153 whole entry): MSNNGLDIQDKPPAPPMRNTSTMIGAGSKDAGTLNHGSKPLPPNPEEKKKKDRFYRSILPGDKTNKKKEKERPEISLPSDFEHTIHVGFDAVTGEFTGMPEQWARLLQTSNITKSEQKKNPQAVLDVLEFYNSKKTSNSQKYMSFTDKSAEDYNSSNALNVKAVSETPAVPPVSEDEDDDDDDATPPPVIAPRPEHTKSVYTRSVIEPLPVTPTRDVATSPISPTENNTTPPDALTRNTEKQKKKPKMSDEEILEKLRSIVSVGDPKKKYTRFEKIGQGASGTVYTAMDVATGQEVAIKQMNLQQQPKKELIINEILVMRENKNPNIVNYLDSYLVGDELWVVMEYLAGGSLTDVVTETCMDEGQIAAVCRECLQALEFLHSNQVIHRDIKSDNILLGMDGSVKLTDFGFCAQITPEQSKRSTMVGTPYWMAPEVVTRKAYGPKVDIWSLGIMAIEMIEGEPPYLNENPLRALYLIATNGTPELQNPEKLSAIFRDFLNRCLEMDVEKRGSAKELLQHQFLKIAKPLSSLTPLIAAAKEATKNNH
Sequence of Activin receptor type-1B (Homo sapiens) (P36896 whole entry): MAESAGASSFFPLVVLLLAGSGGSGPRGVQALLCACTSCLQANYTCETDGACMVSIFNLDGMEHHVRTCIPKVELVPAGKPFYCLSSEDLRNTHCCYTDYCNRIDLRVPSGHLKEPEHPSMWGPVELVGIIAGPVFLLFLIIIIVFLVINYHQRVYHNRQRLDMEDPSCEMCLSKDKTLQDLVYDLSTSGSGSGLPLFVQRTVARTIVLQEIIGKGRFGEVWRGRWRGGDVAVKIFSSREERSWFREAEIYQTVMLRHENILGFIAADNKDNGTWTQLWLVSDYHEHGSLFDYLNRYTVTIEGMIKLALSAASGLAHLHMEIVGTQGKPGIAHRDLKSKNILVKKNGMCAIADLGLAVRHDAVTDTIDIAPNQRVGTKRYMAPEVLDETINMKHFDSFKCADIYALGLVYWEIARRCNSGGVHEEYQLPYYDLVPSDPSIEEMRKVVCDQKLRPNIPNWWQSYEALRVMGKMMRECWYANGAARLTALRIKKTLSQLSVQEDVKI
Sequence of Fibroblast growth factor receptor 3 (Homo sapiens) (P22607 23-806 limits assumed): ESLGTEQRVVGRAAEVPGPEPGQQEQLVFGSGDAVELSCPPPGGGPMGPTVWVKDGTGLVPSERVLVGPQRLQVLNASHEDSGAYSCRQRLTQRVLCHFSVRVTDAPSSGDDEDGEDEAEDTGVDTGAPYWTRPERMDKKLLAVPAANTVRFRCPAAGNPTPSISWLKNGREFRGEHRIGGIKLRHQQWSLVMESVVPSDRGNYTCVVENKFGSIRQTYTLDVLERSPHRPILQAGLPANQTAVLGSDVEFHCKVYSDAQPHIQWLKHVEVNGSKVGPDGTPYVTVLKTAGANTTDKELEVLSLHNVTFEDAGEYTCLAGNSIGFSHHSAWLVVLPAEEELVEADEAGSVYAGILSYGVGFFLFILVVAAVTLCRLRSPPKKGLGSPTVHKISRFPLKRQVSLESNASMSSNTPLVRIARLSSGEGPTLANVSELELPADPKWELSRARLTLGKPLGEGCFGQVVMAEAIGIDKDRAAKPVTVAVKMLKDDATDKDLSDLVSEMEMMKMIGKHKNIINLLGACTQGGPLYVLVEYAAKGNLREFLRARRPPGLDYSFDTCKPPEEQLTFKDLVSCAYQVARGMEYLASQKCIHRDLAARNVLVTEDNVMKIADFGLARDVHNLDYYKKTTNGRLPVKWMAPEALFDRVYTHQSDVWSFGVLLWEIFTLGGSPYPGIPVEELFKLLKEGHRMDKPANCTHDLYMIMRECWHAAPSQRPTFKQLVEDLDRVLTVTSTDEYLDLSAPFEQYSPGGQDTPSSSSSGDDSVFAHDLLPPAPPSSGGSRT
Sequence of Ephrin type-A receptor 4 (Homo sapiens) (P54764 whole entry): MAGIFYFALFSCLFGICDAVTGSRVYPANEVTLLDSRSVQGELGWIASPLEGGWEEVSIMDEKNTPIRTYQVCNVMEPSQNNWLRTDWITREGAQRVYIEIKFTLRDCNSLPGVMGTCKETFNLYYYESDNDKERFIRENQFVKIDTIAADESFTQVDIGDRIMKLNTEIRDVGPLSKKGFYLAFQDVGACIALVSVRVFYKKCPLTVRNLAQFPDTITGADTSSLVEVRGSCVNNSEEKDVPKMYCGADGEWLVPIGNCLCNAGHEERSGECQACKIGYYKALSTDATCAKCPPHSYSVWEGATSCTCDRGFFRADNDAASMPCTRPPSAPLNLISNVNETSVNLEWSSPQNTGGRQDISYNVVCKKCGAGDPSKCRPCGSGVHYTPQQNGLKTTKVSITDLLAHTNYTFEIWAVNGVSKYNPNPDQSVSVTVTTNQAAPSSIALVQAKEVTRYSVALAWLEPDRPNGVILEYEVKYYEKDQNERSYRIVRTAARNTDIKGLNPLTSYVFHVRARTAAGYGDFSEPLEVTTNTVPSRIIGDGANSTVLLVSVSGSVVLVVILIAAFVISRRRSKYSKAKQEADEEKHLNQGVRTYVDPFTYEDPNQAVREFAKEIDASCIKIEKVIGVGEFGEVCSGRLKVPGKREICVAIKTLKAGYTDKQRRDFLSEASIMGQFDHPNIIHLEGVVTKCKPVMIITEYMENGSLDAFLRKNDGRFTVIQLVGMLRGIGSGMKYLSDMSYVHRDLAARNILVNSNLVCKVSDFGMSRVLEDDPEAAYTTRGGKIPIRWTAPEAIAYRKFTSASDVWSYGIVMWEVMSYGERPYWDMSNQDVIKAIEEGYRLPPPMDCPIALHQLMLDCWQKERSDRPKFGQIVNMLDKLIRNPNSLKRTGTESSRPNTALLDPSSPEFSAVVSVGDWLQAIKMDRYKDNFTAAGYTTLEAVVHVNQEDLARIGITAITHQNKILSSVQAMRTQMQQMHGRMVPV
Sequence of Ribosomal protein S6 kinase alpha-6 (Homo sapiens) (Q9UK32 whole entry): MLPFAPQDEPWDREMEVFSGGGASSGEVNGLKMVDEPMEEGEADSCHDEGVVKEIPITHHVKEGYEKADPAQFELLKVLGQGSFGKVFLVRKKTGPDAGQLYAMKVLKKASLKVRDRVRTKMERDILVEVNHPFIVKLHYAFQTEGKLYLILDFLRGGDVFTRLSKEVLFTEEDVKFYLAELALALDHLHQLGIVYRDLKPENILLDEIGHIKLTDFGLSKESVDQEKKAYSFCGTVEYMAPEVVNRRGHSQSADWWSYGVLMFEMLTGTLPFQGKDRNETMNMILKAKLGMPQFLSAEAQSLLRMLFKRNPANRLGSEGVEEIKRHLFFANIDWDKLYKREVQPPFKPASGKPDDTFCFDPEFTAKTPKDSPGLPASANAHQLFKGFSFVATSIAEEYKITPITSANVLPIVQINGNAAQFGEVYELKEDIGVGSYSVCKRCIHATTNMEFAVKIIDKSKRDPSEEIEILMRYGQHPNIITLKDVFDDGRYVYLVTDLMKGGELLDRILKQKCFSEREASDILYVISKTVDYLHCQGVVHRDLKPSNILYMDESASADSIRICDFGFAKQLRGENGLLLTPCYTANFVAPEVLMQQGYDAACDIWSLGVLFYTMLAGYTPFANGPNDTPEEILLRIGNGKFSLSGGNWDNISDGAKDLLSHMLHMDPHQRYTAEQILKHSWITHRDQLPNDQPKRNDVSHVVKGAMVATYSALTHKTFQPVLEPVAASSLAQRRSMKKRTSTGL
Sequence of Protein kinase C eta type (Homo sapiens) (P24723 whole entry): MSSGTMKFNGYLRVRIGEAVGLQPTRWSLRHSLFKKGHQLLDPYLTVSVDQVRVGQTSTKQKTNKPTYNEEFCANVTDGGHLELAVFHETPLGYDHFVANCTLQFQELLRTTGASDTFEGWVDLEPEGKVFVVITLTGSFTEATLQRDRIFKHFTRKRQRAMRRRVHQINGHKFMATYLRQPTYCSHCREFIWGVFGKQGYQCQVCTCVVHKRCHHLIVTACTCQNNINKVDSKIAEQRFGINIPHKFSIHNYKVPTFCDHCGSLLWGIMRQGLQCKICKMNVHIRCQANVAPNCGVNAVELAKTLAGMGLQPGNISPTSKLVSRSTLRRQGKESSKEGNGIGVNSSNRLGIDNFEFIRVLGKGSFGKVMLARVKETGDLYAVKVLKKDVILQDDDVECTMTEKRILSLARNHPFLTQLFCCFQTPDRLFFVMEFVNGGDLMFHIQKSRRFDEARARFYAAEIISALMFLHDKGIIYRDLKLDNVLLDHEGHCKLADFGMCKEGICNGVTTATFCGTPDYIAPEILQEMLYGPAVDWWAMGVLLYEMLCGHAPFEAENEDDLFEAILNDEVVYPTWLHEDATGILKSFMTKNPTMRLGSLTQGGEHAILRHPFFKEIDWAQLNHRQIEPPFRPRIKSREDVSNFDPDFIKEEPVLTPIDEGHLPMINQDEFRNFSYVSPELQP

- Activity [1]: 52%
- Activity [2]: 93%
- Activity [3]: 91%
- Activity [4]: 94%
- Activity [5]: 94%
- Activity [6]: 78%
- Activity [7]: 102%
- Activity [8]: 101%
- Activity [9]: 86%
- Activity [10]: 60%
- Activity [11]: 103%
- Activity [12]: 95%
- Activity [13]: 95%
- Activity [14]: 72%
- Activity [15]: 101%
- Activity [16]: 100%
- Activity [17]: 103%
- Activity [18]: 93%
- Activity [19]: 90%
- Activity [20]: 89%
- Activity [21]: 80%
- Activity [22]: 98%
- Activity [23]: 58%
- Activity [24]: 94%
- Activity [25]: 102%
- Activity [26]: 104%
- Activity [27]: 95%
- Activity [28]: 88%
- Activity [29]: 91%
- Activity [30]: 78%
- Activity [31]: 94%
- Activity [32]: 95%
SMILES: CCc1ccc(-c2ccc3c(c2)-c2[nH]ncc2S(=O)(=O)N3C)cc1
